Assay results pooled from the literature.
Compare with care: the assays were run in different laboratories.
Target: Mitogen-activated protein kinase 10 (MAPK10, Homo sapiens, UniProt P53779)

| Structure (SMILES) | read-out | technique | concentration | remaining binding [%] |
| --- | --- | --- | --- | --- |
| CCC(=N\O)/C(C)=C/c1ccc(F)cc1 | cell-free assay | competition with immobilised ligand | 1 µM | 100 |
| COc1cnc(Nc2cccc(S(N)(=O)=O)c2)nc1N1CCN(c2ccccc2)CC1 | binding | competition with immobilised ligand | 1 µM | 83 |
| O=C1CCc2cc(Nc3cc(OC4CCOCC4)c([N+](=O)[O-])cc3Cl)ccc2N1 | cell-free assay | competition with immobilised ligand | 1 µM | 98 |
| CC1CCCN1c1nccc(-c2cnn3ncccc23)n1 (stereo not drawn) | binding | – | 1 µM | 79 |
| O=C(N[C@H]1CCCCC/C=C\C2C[C@@]2(C(=O)O)NC(=O)[C@@H]2C[C@@H](Oc3ccncc3)CN2C1=O)OC1CCCC1 (stereo partly drawn) | binding | competition with immobilised ligand | 1 µM | 81 |
| CC(C)(C)c1ccc(-c2nc(CBr)nn2-c2cccc(O)c2)cc1 | cell-free assay | competition with immobilised ligand | 10 µM | 65 |
| F[C@@H]1CCN(c2nccc(-c3cnn4ncccc34)n2)C1 | binding | – | 1 µM | 87 |
| Cc1cnc(Nc2ccc(C(=O)N3CCC(N4CCCC4)CC3)cc2)nc1-c1cc2ccccc2s1 | binding | competition with immobilised ligand | 1 µM | 8.6 |
| COc1cnc(Nc2cccc(S(N)(=O)=O)c2)nc1N1CCN(c2ccccc2)C(=O)C1 | binding | competition with immobilised ligand | 1 µM | 63 |
| CN(C)c1nccc(-c2cnn3ncccc23)n1 | binding | – | 1 µM | 49 |
| C[C@@H]1CN(c2ccc3ncc(-c4ccc5[nH]nc(C6CC6)c5c4)n3n2)C[C@H](C)O1 | binding | competition with immobilised ligand | 50 nM | 85 |
| Cc1noc([C@H]2C[C@@H](c3ccc(C(F)(F)F)cc3)CN(C(=O)N3CCS(=O)(=O)C3)C2)n1 | cell-free assay | competition with immobilised ligand | 1 µM | 88 |
| C[C@@H]1CCN(c2nccc(-c3cnn4ncccc34)n2)C1 | binding | – | 1 µM | 34 |
| Cc1ccc(-c2cnc([C@@]3(O)CC[C@H](C(=O)O)C(C)(C)C3)s2)cc1Nc1cccc(C(F)(F)F)n1 | binding | competition with immobilised ligand | 1 µM | 37.5 |
| Nc1ncc2c(n1)-c1c([nH]c3ccc(C#CC4CC4)cc13)CCCC2 | binding | competition with immobilised ligand | 1 µM | 76 |
| O=C(c1ccc(Nc2ncc(Cl)c(-c3ccc(Cl)s3)n2)cc1)N1CCC(N2CCCC2)CC1 | binding | competition with immobilised ligand | 1 µM | 1.1 |
| CCC(=O)N[C@H]1CC[C@@H](C(=O)N(C)c2ccc(-c3nc4ccccc4o3)cc2)C1 | cell-free assay | competition with immobilised ligand | 1 µM | 85 |
| CN(C)c1nccc(-c2cnc3ncccn23)n1 | binding | – | 1 µM | 70 |
| O=C(c1ccc(Nc2nccc(-c3cc4ccccc4s3)n2)cc1)N1CCC(N2CCCC2)CC1 | binding | competition with immobilised ligand | 1 µM | 12 |
| N[C@@H]1CCN(c2nccc(-c3cnn4ncccc34)n2)C1 | binding | – | 1 µM | 52 |
| CCOCCn1cc(C(=O)Nc2ccc(-n3nc(-c4cccnc4)cc3C(F)(F)F)cn2)ccc1=O | cell-free assay | competition with immobilised ligand | 1 µM | 100 |
| c1cncc(-c2cccc(Nc3nccc(NC4CCCCC4)n3)c2)c1 | binding | competition with immobilised ligand | 10 µM | 51 |
| c1cnn2ncc(-c3ccnc(N4CCC45COC5)n3)c2c1 | binding | – | 1 µM | 27 |
| O=C(Nc1c[nH]nc1C(=O)NC1CCNCC1)c1cc(F)cc(F)c1 | binding | competition with immobilised ligand | 1 µM | 100 |
